Reference: ChEMBL document CHEMBL1255259, “Phosphorothioate-modified oligodeoxynucleotides inhibit human cytomegalovirus replication by blocking virus entry” (Antimicrob Agents Chemother, 2008)
Active and inactive are the calls of the source. The rule behind the calls is not given here.

Tests used:
[1] = Cytotoxicity against HELF assessed as cell viability by MTT assay after 6 days at <=10 uM; type: cell-based; settings: human, 144 h
Summary of the method: (§1)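 HELF exposed to rising ODN concentrations (up to 10 μM) for 6 days; viable cells measured by MTT. CC50 taken as concentration that cuts viability to 50%.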

Human betaherpesvirus 5 [2] = test: Antimicrobial activity against Human cytomegalovirus AD169 infected in 1 uM compound pretreated HELF assessed as inhibition of viral replication measured after 6 days post-infection; type: functional, organism-based
Summary of the method: (§2)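 HELF pretreated with ODN 1 h before infection with HCMV AD169 (MOI 1); ODN kept in medium after 2 h adsorption at 37°C. At 6 days p.i., cells plus supernatants sonicated and titrated by plaque assay on HELF; plaques counted microscopically, expressed as PFU/ml (log10) or % of control. IC50/IC90 by linear regression; duplicate wells, three independent experiments, means ± SD.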

Human betaherpesvirus 5 [3] = test: Antimicrobial activity against 0.1 uM compound pretreated Human cytomegalovirus AD169 infected in HELF assessed as reduction in viral titer 37 degC; type: functional, organism-based
Summary of the method: (§3)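 HCMV AD169 (10^4 PFU) incubated with ODN at 0.1 μM at 4 or 37°C for various times; samples then diluted to bring ODN below an antivirally active level; residual infectivity titrated by plaque assay on HELF. Means ± SD of three independent experiments.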

Human betaherpesvirus 5 [4] = test: Antimicrobial activity against Human cytomegalovirus AD169 infected in 0.1 uM compound pretreated HELF assessed as viral DNA accumulation measured after 48 hrs post-infection by RT-PCR; type: functional, organism-based
Summary of the method: (§4)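 HELF treated with ODN (0.1 μM), then infected with HCMV AD169 (MOI 5). Total genomic DNA collected at 4 and 48 h p.i.; 15 ng analysed by TaqMan real-time PCR for IE1 (50 cycles, 95°C 15 s / 62°C 1 min). Copies normalized to 18S rRNA gene against plasmid standard curve. Means ± SD, three experiments.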

Human betaherpesvirus 5 [5] = test: Antimicrobial activity against Human cytomegalovirus isolate 1814 infected in compound pretreated HELF assessed as inhibition of viral replication; type: functional, organism-based; settings: Human betaherpesvirus 5, isolate 1814, HELF
Summary of the method: (§5)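 HELF pretreated 1 h with ODN, infected with clinical HCMV isolate (VR1814 or AL1, HUVEC-propagated) at MOI 1; ODN kept after 2 h adsorption. At 6 days p.i., yield titrated on HELF; IC50 from concentration–plaque reduction plot.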

Human betaherpesvirus 5 [6] = test: Antimicrobial activity against Human cytomegalovirus AD169 infected in 0.1 uM compound pretreated HELF assessed as viral DNA accumulation measured after 4 hrs post-infection by RT-PCR; type: functional, organism-based; summary of the method: as §4
unidentified adenovirus = test: Antimicrobial activity against unidentified adenovirus infected in compound pretreated HELF assessed as inhibition of viral replication; type: functional, organism-based
Summary of the method: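 HELF pretreated 1 h with ODN (0.1 or 1 μM), infected with an adenovirus clinical isolate (MOI 1); ODN kept after 2 h adsorption. Harvest at 4 days p.i., sonication, plaque titration on HELF. Means ± SD, three experiments.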

Human betaherpesvirus 5 [7] = test: Antimicrobial activity against Human cytomegalovirus isolate AL1 infected in compound pretreated HELF assessed as inhibition of viral replication; type: functional, organism-based; settings: Human betaherpesvirus 5, isolate AL1, HELF; summary of the method: as §5
Human betaherpesvirus 5 [8] = test: Antimicrobial activity against Human cytomegalovirus AD169 infected in compound pretreated HELF assessed as expression of early protein by immunoblotting; type: functional, organism-based
Summary of the method: (§6)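 HELF pretreated with ODN (1 μM) 1 h before and during infection with HCMV AD169 (MOI 1). Whole-cell extracts taken at set times p.i., run on 8% SDS-PAGE (50 μg protein/lane), immunoblotted with MAbs to IE1/IE2, UL44 (early) or UL99 (late); actin as loading control.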

Human betaherpesvirus 5 [9] = test: Antimicrobial activity against Human cytomegalovirus isolate 1814 infected in compound pretreated HUVEC assessed as inhibition of viral replication; type: functional, organism-based; settings: Human betaherpesvirus 5, isolate 1814, HUVEC
Summary of the method: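 HUVEC (passages 2–6, EGM-2 with 2% FBS) pretreated 1 h with ODN and infected with HCMV VR1814 at MOI 1; ODN maintained after 2 h adsorption. Yield at 6 days p.i. titrated on HELF; IC50 from concentration-dependent plaque reduction.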

Human betaherpesvirus 5 [10] = test: Antimicrobial activity against Human cytomegalovirus AD169 infected in compound pretreated HELF assessed as expression of late protein by immunoblotting; type: functional, organism-based; summary of the method: as §6
Human betaherpesvirus 5 [11] = test: Antimicrobial activity against Human cytomegalovirus AD169 infected in compound pretreated HELF measured as immediate early 1 mRNA level by RT-PCR; type: functional, organism-based
Human betaherpesvirus 5 [12] = test: Antimicrobial activity against Human herpesvirus 5 strain AD169 infected in HELF assessed as pp65 nuclear localization at 0.1 uM after 2 hrs […]; type: functional, organism-based
Human betaherpesvirus 5 [13] = test: Antimicrobial activity against Human cytomegalovirus TB40 expressing EGPF tagged UL32 infected in HELF assessed as inhibition of inhibition of viral adsorption at 0.1 uM after 2 hrs by fluorescence microscopy; type: functional, organism-based
Summary of the method: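 Prechilled HELF on coverslips exposed to ODN (0.1 μM) or heparin (30 μg/ml) 1 h at 4°C, then infected with HCMV TB40 UL32-EGFP (MOI 20) 2 h at 4°C to permit attachment only. Washed in ice-cold PBS, fixed in 4% formaldehyde, propidium iodide counterstain; green virions imaged by confocal fluorescence microscopy. Done twice.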

Human alphaherpesvirus 1 [14] = test: Antimicrobial activity against Human herpesvirus 1 infected in compound pretreated HELF assessed as inhibition of viral replication at 0.1 uM; type: functional, organism-based
Summary of the method: (§7)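 HELF pretreated with ODN (0.1 or 1 μM) 1 h before infection with a clinical HSV-1 isolate at MOI 0.1; ODN kept in medium after 2 h adsorption. Harvest at 48 h p.i., sonication, plaque titration on Vero cells. Means ± SD of three independent experiments.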

Human betaherpesvirus 5 [15] = test: Antimicrobial activity against Human cytomegalovirus AD169 infected in HELF assessed as inhibition of viral replication at 1 uM measured after 6 days post-infection; type: functional, organism-based
Human betaherpesvirus 5 [16] = test: Antimicrobial activity against Human cytomegalovirus AD169 infected in HELF assessed as inhibition of viral replication at 0.1 uM measured after 6 days post-infection; type: functional, organism-based
Human betaherpesvirus 5 [17] = test: Antimicrobial activity against Human cytomegalovirus AD169 infected in 0.1 uM compound pretreated HELF assessed as inhibition of viral replication measured after 6 days post-infection; type: functional, organism-based; summary of the method: as §2
Human betaherpesvirus 5 [18] = test: Antimicrobial activity against Human cytomegalovirus AD169 infected in compound pretreated HELF assessed as inhibition of viral replication measured after 6 days post-infection; type: functional, organism-based; settings: Human betaherpesvirus 5, AD169, HELF; summary of the method: as §2
[19] = tested on: Vesicular stomatitis Indiana virus; test: Antimicrobial activity against Vesicular stomatitis Indiana virus infected in compound pretreated HELF assessed as inhibition of viral replication; type: functional, organism-based
Summary of the method: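 HELFs exposed to ODN (0.1 or 1 μM) for 1 h, then infected with VSV serotype Indiana at MOI 1 (2 h adsorption, 37°C). ODN kept in the medium until 48 h p.i. Cells and supernatants were pooled, sonicated and titrated by plaque assay on HELFs. Data are means ± standard deviations of three independent experiments, duplicate wells.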

Human betaherpesvirus 5 [20] = test: Antimicrobial activity against Human cytomegalovirus AD169 infected in compound pretreated HELF assessed as expression of immediate early 2 protein by immunoblotting; type: functional, organism-based; summary of the method: as §6
[21] = Antimicrobial activity against Murine cytomegalovirus (strain Smith) infected in compound pretreated mouse NIH 3T3 cells assessed as inhibition of viral replication; type: functional, cell-based; settings: Murid betaherpesvirus 1, NIH3T3
Summary of the method: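 NIH 3T3 pretreated 1 h with ODN, infected with MCMV Smith (MOI 1); ODN kept after 2 h adsorption at 37°C. Harvest at 6 days p.i., sonication, plaque assay on NIH 3T3; IC50 from plaque reduction. Means ± SD, three experiments.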

[22] = Cytotoxicity against HELF assessed as cell viability after 6 days by MTT assay; type: cell-based; settings: human, HELF cells; summary of the method: as §1
Human alphaherpesvirus 1 [23] = test: Antimicrobial activity against Human herpesvirus 1 infected in compound pretreated HELF assessed as inhibition of viral replication at 1 uM; type: functional, organism-based; summary of the method: as §7
Human betaherpesvirus 5 [24] = test: Antimicrobial activity against 0.1 uM compound pretreated Human cytomegalovirus AD169 infected in HELF assessed as reduction in viral titer at 4 degC; type: functional, organism-based; summary of the method: as §3
Human betaherpesvirus 5 [25] = test: Antimicrobial activity against Human cytomegalovirus AD169 infected in compound pretreated HELF assessed as expression of immediate early 1 protein by immunoblotting; type: functional, organism-based; summary of the method: as §6
Human betaherpesvirus 5 [26] = test: Antimicrobial activity against Human cytomegalovirus AD169 infected in compound pretreated HELF measured as immediate early 2 mRNA level by RT-PCR; type: functional, organism-based

Cc1cn([C@H]2C[C@H](OP(O)(O)=S)[C@@H](COP(O)(=S)O[C@H]3C[C@H](n4cc(C)c(=O)[nH]c4=O)O[C@@H]3COP(O)(=S)O[C@H]3[C@@H](O)[C@H](n4cnc5c(=O)[nH]c(N)nc54)O[C@@H]3COP(O)(=S)O[C@H]3[C@@H](O)[C@H](n4ccc(N)nc4=O)O[C@@H]3COP(O)(=S)O[C@H]3C[C@H](n4cc(C)c(=O)[nH]c4=O)O[C@@H]3COP(O)(=S)O[C@H]3[C@@H](O)[C@H](n4cnc5c(=O)[nH]c(N)nc54)O[C@@H]3COP(O)(=S)O[C@H]3C[C@H](n4cc(C)c(=O)[nH]c4=O)O[C@@H]3COP(O)(=S)O[C@H]3C[C@H](n4cc(C)c(=O)[nH]c4=O)O[C@@H]3COP(O)(=S)O[C@H]3C[C@H](n4cc(C)c(=O)[nH]c4=O)O[C@@H]3COP(O)(=S)O[C@H]3C[C@H](n4cc(C)c(=O)[nH]c4=O)O[C@@H]3COP(O)(=S)O[C@H]3[C@@H](O)[C@H](n4cnc5c(=O)[nH]c(N)nc54)O[C@@H]3COP(O)(=S)O[C@H]3[C@@H](O)[C@H](n4ccc(N)nc4=O)O[C@@H]3COP(O)(=S)O[C@H]3C[C@H](n4cc(C)c(=O)[nH]c4=O)O[C@@H]3COP(O)(=S)O[C@H]3[C@@H](O)[C@H](n4cnc5c(=O)[nH]c(N)nc54)O[C@@H]3COP(O)(=S)O[C@H]3C[C@H](n4cc(C)c(=O)[nH]c4=O)O[C@@H]3COP(O)(=S)O[C@H]3C[C@H](n4cc(C)c(=O)[nH]c4=O)O[C@@H]3COP(O)(=S)O[C@H]3C[C@H](n4cc(C)c(=O)[nH]c4=O)O[C@@H]3COP(O)(=S)O[C@H]3C[C@H](n4cc(C)c(=O)[nH]c4=O)O[C@@H]3COP(O)(=S)O[C@H]3[C@@H](O)[C@H](n4cnc5c(=O)[nH]c(N)nc54)O[C@@H]3COP(O)(=S)O[C@H]3[C@@H](O)[C@H](n4ccc(N)nc4=O)O[C@@H]3COP(O)(=S)O[C@H]3C[C@H](n4cc(C)c(=O)[nH]c4=O)O[C@@H]3COP(O)(=S)O[C@H]3[C@@H](O)[C@H](n4cnc5c(=O)[nH]c(N)nc54)O[C@@H]3COP(O)(=S)O[C@H]3[C@@H](O)[C@H](n4ccc(N)nc4=O)O[C@@H]3COP(O)(=S)O[C@H]3C[C@H](n4cc(C)c(=O)[nH]c4=O)O[C@@H]3CO)O2)c(=O)[nH]c1=O (stereo partly drawn)
Activity [1]: Non-toxic | inhibition (Human betaherpesvirus 5 [2]): Active | inhibition (Human betaherpesvirus 5 [3]): inactive | inhibition (Human betaherpesvirus 5 [4]): Active | IC50 (Human betaherpesvirus 5 [5]): 38 nM | inhibition (Human betaherpesvirus 5 [6]): Active | inhibition (unidentified adenovirus): inactive | IC50 (Human betaherpesvirus 5 [7]): 44 nM | inhibition (Human betaherpesvirus 5 [8]): Active | IC50 (Human betaherpesvirus 5 [9]): 25 nM | inhibition (Human betaherpesvirus 5 [10]): Active | inhibition (Human betaherpesvirus 5 [11]): Active | inhibition (Human betaherpesvirus 5 [12]): Active | inhibition (Human betaherpesvirus 5 [13]): inactive | inhibition (Human alphaherpesvirus 1 [14]): inactive | inhibition (Human betaherpesvirus 5 [15]): inactive | inhibition (Human betaherpesvirus 5 [16]): inactive | inhibition (Human betaherpesvirus 5 [17]): Active | IC50 (Human betaherpesvirus 5 [18]): 20 nM | IC90 (Human betaherpesvirus 5 [18]): 65 nM | inhibition [19]: inactive | inhibition (Human betaherpesvirus 5 [20]): Active | IC50 [21]: 50 nM | CC50 at 144 h [22]: > 10 µM | inhibition (Human alphaherpesvirus 1 [23]): inactive | inhibition (Human betaherpesvirus 5 [24]): inactive | inhibition (Human betaherpesvirus 5 [25]): Active | inhibition (Human betaherpesvirus 5 [26]): Active
